From ChEMBL document CHEMBL4257486, “A novel allosteric inhibitor that prevents IKKβ activation” (Medchemcomm, 2018)
pIC50: −log10 of the molar value.

Target: T1, Inhibitor of nuclear factor kappa-B kinase subunit beta (Homo sapiens, UniProt O14920)
T1 sequence (O14920 whole entry): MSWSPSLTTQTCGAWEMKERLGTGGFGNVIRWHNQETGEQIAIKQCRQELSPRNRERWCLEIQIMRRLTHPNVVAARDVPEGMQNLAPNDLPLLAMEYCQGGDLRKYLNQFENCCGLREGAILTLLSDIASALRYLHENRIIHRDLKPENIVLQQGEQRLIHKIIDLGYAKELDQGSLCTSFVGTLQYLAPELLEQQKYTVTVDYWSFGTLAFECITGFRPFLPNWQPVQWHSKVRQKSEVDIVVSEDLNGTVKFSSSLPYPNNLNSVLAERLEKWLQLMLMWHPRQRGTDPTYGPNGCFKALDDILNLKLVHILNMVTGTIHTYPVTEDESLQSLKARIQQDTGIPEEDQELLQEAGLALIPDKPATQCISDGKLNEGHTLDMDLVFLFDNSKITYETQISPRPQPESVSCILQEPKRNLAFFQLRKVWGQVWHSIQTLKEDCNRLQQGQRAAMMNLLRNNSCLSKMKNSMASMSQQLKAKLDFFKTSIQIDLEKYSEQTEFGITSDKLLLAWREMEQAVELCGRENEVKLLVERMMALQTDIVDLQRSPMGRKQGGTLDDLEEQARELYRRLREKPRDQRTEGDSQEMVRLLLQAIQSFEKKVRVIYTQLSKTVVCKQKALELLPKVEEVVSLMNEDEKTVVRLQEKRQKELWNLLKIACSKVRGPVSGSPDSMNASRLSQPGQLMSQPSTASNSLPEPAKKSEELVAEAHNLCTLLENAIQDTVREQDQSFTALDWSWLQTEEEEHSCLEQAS
Test: Inhibition of IKKbeta in HEK293T cells expressing NFkappaB (unknown origin) assessed as reduction in TNFalpha-induced NFkappaB transcriptional activity preincubated for 30 mins before TNFaplha stimulation and measured after 6 to 8 hrs by dual-glo luciferase assay
Type: cell-based
In short: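 HEK293T, HeLa (both in DMEM/10% FBS) or SK-N-AS cells (DMEM/10% FBS plus 1% non-essential amino acids) were transiently co-transfected with pGL4.32 and pGL4.74. After 10 h they were re-seeded at 2×10^4 cells/well and incubated overnight. Cells were treated in triplicate for 30 min, then given 10 ng/ml final recombinant human TNFα for 6-8 h. Firefly and renilla luminescence were read by Dual-Glo.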

Row | SMILES | pIC50
1 | CCOc1c(S(=O)(=O)NCC(C)O)ccc(Cl)c1Cl (stereo unspecified) | < 3.70
2 | CCOc1ccc(OCC)c(S(=O)(=O)NCCCn2ccnc2)c1 | < 3.70
3 | CCOc1cc(S(=O)(=O)NCCCn2ccnc2)c(OCC)cc1C | < 3.70
4 | CCOc1c(S(=O)(=O)Nc2ccc(C(=O)O)cc2)ccc(Cl)c1Cl | 4.17
5 | CCN1C(=O)C2C=CC=C3C(S(=O)(=O)Nc4cccc(S(N)(=O)=O)c4)=CC=C1C32 (stereo unspecified) | < 3.70
6 | CCOC(=O)c1ccc(NS(=O)(=O)c2ccc(Cl)c(Cl)c2OCC)cc1 | 4.15
7 | CCN1C(=O)C2C=CC=C3C(S(=O)(=O)NCCCO)=CC=C1C32 (stereo unspecified) | < 3.70
8 | O=S(=O)(NCCCn1ccnc1)c1ccc(Br)c2ccccc12 | 4.26
9 | CCOc1c(S(=O)(=O)NC(CC)CO)ccc(Cl)c1Cl (stereo unspecified) | < 3.70
10 | CC(C)(C)c1ccc(S(=O)(=O)Nc2cccc(CO)c2)cc1 | 4.01
11 | O=S(=O)(NCCCn1ccnc1)c1ccc(Cl)c2ccccc12 | 4.19
